In PubChem BioAssay one finds viability, differential viability (reversal) and inhibition data, which are given here for twelve compounds.

Assay [1] is described as follows: reduced viability of SK-BR-3 breast cancer cells – cell-based, 24 h, human, pilot screen (AID 572).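 Also: compound exposure lasted between 18 and 24 h rather than exactly 24 h; 100% = carrier-treated control wells.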 The conditions noted are these: SK-BR-3 viability, CellTiter-Glo luminescence, at 10 µM, stronger effect = lower value. In general terms: In ATP-based viability assays light output follows the ATP content of the culture.
Assay [2] in a line: HUVEC growth inhibition – cell-based, human, primary screen (AID 575;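 active = viability at or below 30% in both replicate assays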;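 also: 100% = median of untreated cell wells with 0.1% DMSO on each plate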). The conditions noted are these: HUVEC proliferation, CellTiter-Glo luminescence, 72 h; at 10 µM; stronger effect = lower value. In outline:
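Assay system: Primary human umbilical vein endothelial cells | Quantity: 1250 cells per well | Medium: Supplemented EBM, 2% fetal bovine serum | Detection: CellTiter-Glo luminescence measuring cellular ATP | Read-out: % viability vs DMSO wells | Plate: Collagen-coated 384-well format | Times: 72 h exposure, 37 °C, 5% CO2, 30 min RT equilibration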

A short description of assay [3]: H69AR cell proliferation blockers – human, duplicate replicates, primary screen (AID 580;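 active = viability at or under a set limit in both replicates, limit being median viability minus 3 SD, cut at about 48% in these data, passing the limit was not always enough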;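 also: 100% = mean luminescence of untreated wells and 0% = no signal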). To be noted: H69AR lung tumor cells viability, ATP luminescence, 72 h; at 10 µM; stronger effect = lower value.
A short description of assay [4]: MRP1 drug-resistance reversers in H69AR cells – cell-based, doxorubicin co-treatment, pilot screen (AID 601;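 active = viability loss from added drug above about 55%, and viability with drug at most 40%, in both replicates, limit read from the data, passing the limit was not always enough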). The conditions noted are these: CellTiter-Glo, 72 h, at 10 µM; for differential viability (reversal): stronger effect = higher value.
Assay [5] can be described thus: yeast transport mutant growth inhibition pilot in 384-well plates, post-Golgi transport modulator project (AID 636; in the data active = inhibition above about 31%). To be noted: absorbance 615 nm, about 18 h, stronger effect = higher value.
A short description of assay [6]: growth suppression of yeast trafficking mutant, preliminary HTS, modulators of trafficking downstream of Golgi apparatus project, 1536-format plate, OD 615 nm (AID 637; in the data active = inhibition above about 30%). The conditions noted are these: yeast transport mutant growth, absorbance 615 nm, 18 h; stronger effect = higher value.
Where [7] appears, read: H69AR cells + 2 uM doxorubicin, measured here: viability with 2 uM doxorubicin, stronger effect = lower value.
[8] abbreviates: H69AR cells, compound alone cytotoxicity.

Activity calls are given as the source filed them.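 The calls were made as follows, unless noted: active = viability at or below 10% of carrier control in both of two separate runs; inconclusive = viability at or below 10% in only one of the two runs; inactive = the rest.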

Turning to `Cc1cc(C(=O)Nc2nc3c(s2)CCCC3)cs1`, the viability is 93% (inactive) in assay [1]; 67.5% (inactive) in assay [2]; 91.9% (inactive) in assay [3]; 77.8% in assay [4] (setting [7]); 91.9% in assay [4] (setting [8]). Further, in assay [4] (H69AR cells + 2 uM doxorubicin), the differential viability (reversal) is 14% (inactive). Moreover, the results for the inhibition in assay [5] and in assay [6] were -0.14% (inactive) and -7.58% (inactive), respectively.
For `COc1ccc(Cl)c(NC(=O)NCCN2CCN(c3ccccc3)CC2)c1`, the viability in assay [1] is 102% (inactive); in assay [2] it was 107% (inactive); in assay [3], 90.4% (inactive); in assay [4] (setting [7]), 82%; in assay [4] (setting [8]) it was 90.4%. In addition, the differential viability (reversal) in assay [4] (H69AR cells + 2 uM doxorubicin) was 8.35% (inactive). In addition, the inhibition in assay [5] is -2% (inactive); in assay [6] it was 1.27% (inactive).
On to `CCn1c(SCc2cc(=O)[nH]c3ccccc23)nc2c1c(=O)n(C)c(=O)n2C`, for which the viability in assay [1] was 95% (inactive); in assay [2], 109% (inactive); in assay [3], 92% (inactive); in assay [4] (setting [7]) it was 95.8%; in assay [4] (setting [8]), 92%. Also, in assay [4] (H69AR cells + 2 uM doxorubicin), the differential viability (reversal) is -3.81% (inactive). In addition, the results for the inhibition in assay [5] and in assay [6] were 0.68% (inactive) and -2.18% (inactive), respectively.
With `CCCN1CCN(C(=O)Cn2cccc2C(=O)c2ccccc2)CC1`, the viability is 84% (inactive) in assay [1]; 99.9% (inactive) in assay [2]; 100% (inactive) in assay [3]; 82.2% in assay [4] (setting [7]); 100% in assay [4] (setting [8]). The differential viability (reversal) in assay [4] (H69AR cells + 2 uM doxorubicin) is 17.8% (inactive). In addition, the figures for the inhibition in assay [5] and in assay [6] were -2.27% (inactive) and 1.27% (inactive), respectively.
In the case of `Cn1c2c(c(=O)n(C)c1=O)C(NC(=O)C(C)(C)C)(C(F)(F)F)C(=O)N2` (stereo unspecified), the viability is 105% (inactive) in assay [1]; 98.7% (inactive) in assay [2]; 90.3% (inactive) in assay [3]; 81.3% in assay [4] (setting [7]); 90.3% in assay [4] (setting [8]). The differential viability (reversal) in assay [4] (H69AR cells + 2 uM doxorubicin) is 9.01% (inactive). Besides, the inhibition was -6.62% (inactive) in assay [5] and -1.82% (inactive) in assay [6].
Regarding `Cc1cc(Br)c(S(=O)(=O)n2nnc3ccccc32)cc1C`, the viability in assay [1] was 107% (inactive); in assay [2], 101% (inactive); in assay [3], 81.8% (inactive); in assay [4] (setting [7]) it was 85.8%; in assay [4] (setting [8]), 81.8%. Moreover, the differential viability (reversal) in assay [4] (H69AR cells + 2 uM doxorubicin) is -4.02% (inactive). The inhibition in assay [5] is -8.22% (inactive); in assay [6], 5.09% (inactive).
As to `Cc1ccc(-n2ncc3c(=O)n(CC(=O)NCc4ccco4)cnc32)cc1`, the viability was 105% (inactive) in assay [1]; 76.5% (inactive) in assay [2]; 81.3% (inactive) in assay [3]; 93.6% in assay [4] (setting [7]); 81.3% in assay [4] (setting [8]). Further, the differential viability (reversal) in assay [4] (H69AR cells + 2 uM doxorubicin) was -12.3% (inactive). For the same compound, the values for the inhibition in assay [5] and in assay [6] were 1.92% (inactive) and 1.77% (inactive), respectively.
Take `Oc1c(I)cc(I)c2cccnc12`: the viability is 61% (inactive) in assay [1]; 71.3% (inactive) in assay [2]; 84.6% (inactive) in assay [3]; 90.9% in assay [4] (setting [7]); 84.6% in assay [4] (setting [8]). The differential viability (reversal) in assay [4] (H69AR cells + 2 uM doxorubicin) is -6.25% (inactive). Moreover, the inhibition in assay [5] was -2.73% (inactive); in assay [6] it was 1% (inactive).
As for `CCN(CC)CCCNc1oc(-c2cccc(Cl)c2)nc1C#N`, the viability in assay [1] is 113% (inactive); in assay [2] it was 74.7% (inactive); in assay [3], 76.6% (inactive); in assay [4] (setting [7]), 77%; in assay [4] (setting [8]) it was 76.6%. In assay [4] (H69AR cells + 2 uM doxorubicin), the differential viability (reversal) was -0.39% (inactive). The inhibition in assay [5] was -4.55% (inactive); in assay [6], -0.67% (inactive).
For `C[N+](C)(C)CCOP(=O)([O-])OC[C@H](O)CO`, the viability in assay [1] is 100% (inactive); in assay [2], 99.1% (inactive); in assay [3], 96% (inactive); in assay [4] (setting [7]), 95%; in assay [4] (setting [8]), 96%. Besides, the differential viability (reversal) in assay [4] (H69AR cells + 2 uM doxorubicin) is 0.95% (inactive). Also, the inhibition in assay [5] was -2.99% (inactive); in assay [6] it was -5.17% (inactive).
With `Cc1ccccc1NC(=O)CN1CCC(NC(=O)Nc2ccccc2)CC1`, the viability in assay [1] is 108% (inactive); in assay [2], 104% (inactive); in assay [3], 84.8% (inactive); in assay [4] (setting [7]), 89.1%; in assay [4] (setting [8]) it was 84.8%. The differential viability (reversal) in assay [4] (H69AR cells + 2 uM doxorubicin) was -4.37% (inactive). Also, the inhibition in assay [5] is -7.7% (inactive); in assay [6] it was -3.64% (inactive).
On to `Cc1ccc(S(=O)(=O)N2CCN(C(=O)N3CCOCC3)C2C)cc1` (stereo unspecified), for which the viability was 76% (inactive) in assay [1]; 103% (inactive) in assay [2]; 99% (inactive) in assay [3]; 103% in assay [4] (setting [7]); 99% in assay [4] (setting [8]). For the same compound, the differential viability (reversal) in assay [4] (H69AR cells + 2 uM doxorubicin) was -4.24% (inactive). For the same compound, the inhibition is -8.08% (inactive) in assay [5] and -2.18% (inactive) in assay [6].

The viability is a read-out of living cells in per cent, often relative to untreated cells. In general, inhibition refers to the change of the read-out against control, counted positive when it falls.
